Measurements collected from several papers.
Target: Homeodomain-interacting protein kinase 4 (HIPK4, Homo sapiens, UniProt Q8NE63)
One construct used (Q8NE63 1-616): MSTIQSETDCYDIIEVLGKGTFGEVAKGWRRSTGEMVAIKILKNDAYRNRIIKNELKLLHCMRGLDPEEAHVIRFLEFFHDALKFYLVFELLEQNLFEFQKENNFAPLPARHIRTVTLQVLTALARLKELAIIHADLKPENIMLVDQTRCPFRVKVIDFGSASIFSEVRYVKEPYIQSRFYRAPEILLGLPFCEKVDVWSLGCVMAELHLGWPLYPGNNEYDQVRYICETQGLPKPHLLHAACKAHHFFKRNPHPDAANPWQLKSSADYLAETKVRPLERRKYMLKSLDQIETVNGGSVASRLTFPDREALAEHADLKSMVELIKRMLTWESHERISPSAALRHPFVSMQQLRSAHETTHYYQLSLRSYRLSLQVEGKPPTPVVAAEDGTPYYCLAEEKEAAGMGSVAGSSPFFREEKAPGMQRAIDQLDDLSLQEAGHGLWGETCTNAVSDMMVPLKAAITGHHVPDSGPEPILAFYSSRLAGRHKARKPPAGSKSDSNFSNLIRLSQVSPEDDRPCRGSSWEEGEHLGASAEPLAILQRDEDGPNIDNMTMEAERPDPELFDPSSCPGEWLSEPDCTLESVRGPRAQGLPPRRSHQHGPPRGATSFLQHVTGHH

Compound | observed | mode | method | tested at | endpoint | result
C1=C/COCc2cc(ccc2OCCN2CCCC2)Nc2nccc(n2)-c2cccc(c2)COC/1 | binding |  |  | 0.1 µM | remaining binding | 2.3%
CCCCC(=O)Nc1ccc(-c2ccc3ncn(CCC)c(=O)c3c2)cn1 | binding |  | competition with immobilised ligand | 0.5 µM | remaining binding | 66%
CO[C@@H]1[C@H](N(C)C(=O)c2ccccc2)C[C@H]2O[C@]1(C)n1c3ccccc3c3c4c(c5c6ccccc6n2c5c31)C(=O)NC4 | enzyme activity | inhibitor |  | 1 µM | inhibition | 23%
C[C@H]1CC[C@H](n2c3cnccc3c3cnc(Nc4ccc5c(n4)CCN(C(=O)CO)C5)nc32)CC1 | binding |  | competition with immobilised ligand | 1 µM | remaining binding | 56%
CC(C)S(=O)(=O)c1ccc2nccc(Nc3ccc4sc(C5CCCC5)nc4c3)c2c1 | enzyme activity | inhibitor |  | 1 µM | activity vs control | 98%
CC#CC(=O)N1CCC[C@H]1c1nc(-c2ccc(C(=O)Nc3ccccn3)cc2)c2c(N)nccn12 | enzyme activity | inhibitor |  | 1 µM | inhibition | 0%
CN1CCN(C(=O)c2ccc(NC(=O)Nc3ccc(N(C)c4ccnc(Nc5ccc(CS(C)(=O)=O)cc5)n4)cc3)cc2)CC1 | binding |  | competition with immobilised ligand | 1 µM | remaining binding | 74%
C#Cc1cc(-c2cc(Nc3nc(N[C@@H](C)c4ccc(F)cn4)ncc3Cl)n[nH]2)ccc1C=O | enzyme activity | inhibitor |  | 0.2 µM | inhibition | 4.92%
